Reference: ChEMBL document CHEMBL1132538, “Potential multifunctional inhibitors of HIV-1 reverse transcriptase. Novel [AZT]-[TSAO-T] and [d4T]-[TSAO-T] heterodimers modified in the linker and in the dideoxynucleoside region” (J Med Chem, 1999)

Experiments:
[1] = test system: CCRF-CEM; experiment: Inhibition of HIV-2 induced cytopathicity against CEM cell; type: functional, cell-based; conditions: Homo sapiens
Summary of the method: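 CEM cells at 4 × 10^5 per mL infected with HIV-2 at ∼100 CCID50 per mL of cell suspension, then mixed 1:1 with serial compound dilutions. Giant cell formation scored microscopically after 4 days.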

[2] = test system: MT4; experiment: Cytostatic concentration against MT-4 cell; type: functional; conditions: Homo sapiens
[3] = test system: CCRF-CEM; experiment: Inhibition of HIV-1 induced cytopathicity against CEM cell; type: functional, cell-based; conditions: Homo sapiens
Summary of the method: (§1)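 HIV-1 or HIV-2 at ~100 CCID50 per mL infecting CEM (4 × 10^5 cells/mL) or MT-4 (3 × 10^5 cells/mL) cells, mixed 1:1 with compound dilutions in microtiter wells. After 4 days, giant cell formation (CEM) or virus-induced cytopathicity (MT-4) scored microscopically.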

[4] = test system: MT4; experiment: Inhibition of HIV-1 induced cytopathicity against MT-4 cell; type: functional, cell-based; conditions: Homo sapiens; summary of the method: as §1
[5] = test system: MT4; experiment: Inhibition of HIV-2 induced cytopathicity against MT-4 cell; type: functional, cell-based; conditions: Homo sapiens; summary of the method: as §1
[6] = test system: CCRF-CEM; experiment: Cytostatic concentration against CEM cell; type: functional; conditions: Homo sapiens
[7] = test system: CEM (human); experiment: Inhibition of HIV-2 induced cytopathicity against CEM cell
[8] = test system: MT-4 (human); experiment: Cytostatic concentration against MT-4 cell

SMILES	EC50 [1] [µM]	EC50 [3] [µM]	CC50 [2] [µM]	EC50 [4] [µM]	EC50 [5] [µM]	CC50 [6] [µM]	EC50 [7] [µM]	CC50 [8] [µM]
COC(=O)C(C)NP(=O)(OCC1OC(n2cc(C)c(=O)n(CCCBr)c2=O)CC1N=[N+]=[N-])Oc1ccccc1 (stereo unspecified)	> 50	> 50	44	> 50	> 50	41	–	–
Cc1cn([C@@H]2O[C@H](CO[Si](C)(C)C(C)(C)C)[C@@]3(OS(=O)(=O)C=C3N)[C@H]2O[Si](C)(C)C(C)(C)C)c(=O)n(CC#CC#CCn2c(=O)c(C)cn([C@H]3O[C@@H](CO[Si](C)(C)C(C)(C)C)[C@]4(OS(=O)(=O)C=C4N)[C@@H]3O[Si](C)(C)C(C)(C)C)c2=O)c1=O	> 250	> 50	65	> 50	> 250	> 250	–	–
COC(=O)C(C)NP(=O)(OC[C@@H]1O[C@H](n2cc(C)c(=O)n(CCCCCCn3c(=O)c(C)cn([C@@H]4O[C@H](CO[Si](C)(C)C(C)(C)C)[C@@]5(OS(=O)(=O)C=C5N)[C@H]4O[Si](C)(C)C(C)(C)C)c3=O)c2=O)C[C@H]1O)Oc1ccccc1 (stereo partly specified)	> 50	0.25	25	0.93	> 50	104	–	–
Cc1cn([C@@H]2O[C@H](CO[Si](C)(C)C(C)(C)C)[C@@]3(OS(=O)(=O)C=C3N)[C@H]2O[Si](C)(C)C(C)(C)C)c(=O)n(CC#Cc2cn([C@@H]3C=C[C@H](CO)O3)c(=O)[nH]c2=O)c1=O	> 10	0.11	8	0.18	> 10	21	–	–
COC(=O)C(C)NP(=O)(OC[C@@H]1O[C@H](n2cc(C)c(=O)n(CCCn3c(=O)c(C)cn([C@@H]4O[C@H](CO[Si](C)(C)C(C)(C)C)[C@@]5(OS(=O)(=O)C=C5N)[C@H]4O[Si](C)(C)C(C)(C)C)c3=O)c2=O)C[C@H]1O)Oc1ccccc1 (stereo partly specified)	> 50	0.25	31	0.33	> 50	> 250	–	–
COC(=O)C(C)NP(=O)(OC[C@H]1C=C[C@@H](n2cc(C)c(=O)n(CCCn3c(=O)c(C)cn([C@@H]4O[C@H](CO[Si](C)(C)C(C)(C)C)[C@@]5(OS(=O)(=O)C=C5N)[C@H]4O[Si](C)(C)C(C)(C)C)c3=O)c2=O)O1)Oc1ccccc1 (stereo partly specified)	15	0.17	28	0.18	26	123	–	–
Cc1cn([C@@H]2O[C@H](CO[Si](C)(C)C(C)(C)C)C3(OS(=O)(=O)C=C3N)[C@H]2O[Si](C)(C)C(C)(C)C)c(=O)[nH]c1=O (stereo partly specified)	–	0.05	–	–	> 6	–	> 6	12
COC(=O)C(C)NP(=O)(OC[C@@H]1O[C@H](n2cc(C)c(=O)n(CCCCCCn3c(=O)c(C)cn([C@@H]4O[C@H](CO[Si](C)(C)C(C)(C)C)[C@@]5(OS(=O)(=O)C=C5N)[C@H]4O[Si](C)(C)C(C)(C)C)c3=O)c2=O)C[C@H]1N=[N+]=[N-])Oc1ccccc1 (stereo partly specified)	> 250	1.7	> 250	–	> 250	> 250	–	–
COC(=O)C(C)NP(=O)(OCC1OC(n2cc(C)c(=O)n(CCCCCCBr)c2=O)CC1N=[N+]=[N-])Oc1ccccc1 (stereo unspecified)	> 10	> 10	22	> 10	> 10	22	–	–
COC(=O)C(C)NP(=O)(OC[C@H]1C=C[C@@H](n2cc(C)c(=O)n(CCCCCCn3c(=O)c(C)cn([C@@H]4O[C@H](CO[Si](C)(C)C(C)(C)C)[C@@]5(OS(=O)(=O)C=C5N)[C@H]4O[Si](C)(C)C(C)(C)C)c3=O)c2=O)O1)Oc1ccccc1 (stereo partly specified)	> 50	0.4	37	0.57	> 50	> 250	–	–

The next lines start with results.

EC50 [1] [µM]	EC50 [3] [µM]	SMILES	CC50 [2] [µM]	EC50 [4] [µM]	EC50 [5] [µM]	CC50 [6] [µM]	EC50 [7] [µM]	CC50 [8] [µM]
57	0.34	Cc1cn([C@@H]2C[C@@H](N=[N+]=[N-])[C@H](CO)O2)c(=O)n(C/C=C/Cn2c(=O)c(C)cn([C@@H]3O[C@H](CO[Si](C)(C)C(C)(C)C)[C@@]4(OS(=O)(=O)C=C4N)[C@H]3O[Si](C)(C)C(C)(C)C)c2=O)c1=O	> 250	0.7	> 250	> 250	–	–
> 50	0.18	Cc1cn([C@@H]2C[C@@H](N=[N+]=[N-])[C@H](CO)O2)c(=O)n(CCOCCn2c(=O)c(C)cn([C@@H]3O[C@H](CO[Si](C)(C)C(C)(C)C)[C@@]4(OS(=O)(=O)C=C4N)[C@H]3O[Si](C)(C)C(C)(C)C)c2=O)c1=O	> 250	0.31	> 250	> 250	–	–
–	0.09	Cc1cn([C@@H]2O[C@H](CO[Si](C)(C)C(C)(C)C)[C@@]3(OS(=O)(=O)C=C3N)[C@H]2O[Si](C)(C)C(C)(C)C)c(=O)n(CCCn2c(=O)c(C)cn([C@H]3C[C@H](N=[N+]=[N-])[C@@H](CO)O3)c2=O)c1=O	> 100	0.38	–	> 100	–	–
> 10	0.55	Cc1cn([C@@H]2O[C@H](CO[Si](C)(C)C(C)(C)C)[C@@]3(OS(=O)(=O)C=C3N)[C@H]2O[Si](C)(C)C(C)(C)C)c(=O)n(CC#Cc2cn([C@@H]3C[C@@H](O)[C@H](CO)O3)c(=O)[nH]c2=O)c1=O	15	0.44	> 10	21	–	–
> 250	0.65	COC(=O)C(C)NP(=O)(OC[C@@H]1O[C@H](n2cc(C)c(=O)n(CCCn3c(=O)c(C)cn([C@@H]4O[C@H](CO[Si](C)(C)C(C)(C)C)[C@@]5(OS(=O)(=O)C=C5N)[C@H]4O[Si](C)(C)C(C)(C)C)c3=O)c2=O)C[C@H]1N=[N+]=[N-])Oc1ccccc1 (stereo partly specified)	> 250	3.2	> 250	> 250	–	–
> 50	0.23	Cc1cn([C@@H]2CC(N=[N+]=[N-])[C@H](CO)O2)c(=O)n(CC#CCn2c(=O)c(C)cn([C@@H]3O[C@H](CO[Si](C)(C)C(C)(C)C)[C@@]4(OS(=O)(=O)C=C4N)[C@H]3O[Si](C)(C)C(C)(C)C)c2=O)c1=O (stereo partly specified)	106	1	> 250	> 250	–	–
–	0.2	Cc1cn([C@@H]2O[C@H](CO[Si](C)(C)C(C)(C)C)[C@@]3(OS(=O)(=O)C=C3N)[C@H]2O[Si](C)(C)C(C)(C)C)c(=O)n(CC#Cc2cn([C@@H]3C[C@@H](N=[N+]=[N-])[C@H](CO)O3)c(=O)[nH]c2=O)c1=O	31	0.33	> 10	> 250	–	–
